Laboratory results published in ChEMBL document CHEMBL4425098, “Thiolactomycin-Based Inhibitors of Bacterial β-Ketoacyl-ACP Synthases with in Vivo Activity” (J Med Chem, 2016).
≈ marks a conversion by molar mass, not a printed value. Calls of active or inactive are those of the source. No cut-off for these calls is given here.

Assays:
[1] = biological target: T1, 3-oxoacyl-[acyl-carrier-protein] synthase 2 (Staphylococcus aureus, UniProt Q5TKS0); test: Binding affinity to Staphylococcus aureus wild type FabF expressed in Escherichia coli BL21 (DE3) PlysS cells by intrinsic tryptophan fluorescence quenching-based fluorimetric method
T1 sequence (Q5TKS0 whole entry): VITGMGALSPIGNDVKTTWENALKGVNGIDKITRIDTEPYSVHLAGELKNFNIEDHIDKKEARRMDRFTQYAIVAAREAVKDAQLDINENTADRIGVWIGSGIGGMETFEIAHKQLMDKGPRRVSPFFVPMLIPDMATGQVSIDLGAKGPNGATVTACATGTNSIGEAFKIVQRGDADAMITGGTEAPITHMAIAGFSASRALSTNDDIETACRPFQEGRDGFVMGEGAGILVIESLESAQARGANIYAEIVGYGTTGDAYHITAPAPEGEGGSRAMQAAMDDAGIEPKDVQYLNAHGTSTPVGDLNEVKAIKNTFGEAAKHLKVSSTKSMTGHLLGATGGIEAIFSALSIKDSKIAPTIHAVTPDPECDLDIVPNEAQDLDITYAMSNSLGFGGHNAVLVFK

[2] = system: Francisella tularensis; test: Antibacterial activity against Francisella tularensis LVS after 18 to 24 hrs by Alamar blue dye-based colorimetric assay; type: functional
[3] = system: Staphylococcus aureus; test: Antibacterial activity against methicillin-resistant Staphylococcus aureus BAA 1762 after 18 to 24 hrs by Alamar blue dye-based colorimetric assay; type: functional
[4] = system: Yersinia pestis; test: Antibacterial activity against Yersinia pestis A1122 after 18 to 24 hrs by Alamar blue dye-based colorimetric assay; type: functional
[5] = system: Staphylococcus aureus; test: Antibacterial activity against methicillin-sensitive Staphylococcus aureus RN4220 after 18 to 24 hrs by Alamar blue dye-based colorimetric assay; type: functional
In short: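 Two-fold serial dilutions from 512 down to 0.25 μg/mL in CAMHB (microbroth dilution); incubated 37 °C for 18–24 h, then Alamar Blue added for a further 4 h. Absorbance read at 570 and 600 nm; percent growth reduction plotted against concentration, MIC90 from non-linear regression; growth and MICs confirmed by optical density.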

[6] = biological target: 3-oxoacyl-[acyl-carrier-protein] synthase 2 (Staphylococcus aureus, UniProt Q5TKS0, C165Q); test: Binding affinity to Staphylococcus aureus FabF C165Q mutant expressed in Escherichia coli BL21 (DE3) PlysS cells by intrinsic tryptophan fluorescence quenching-based fluorimetric method
In short: (§1)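 Kd by quenching of intrinsic tryptophan fluorescence (excitation 280 nm, emission 337 nm). Inhibitor stocks in DMSO or buffer were titrated into 1 μM His-tag-purified enzyme in 50 mM Tris-HCl, 150 mM NaCl, 1 mM DTT, pH 8.5. mtFabB was expressed in M. smegmatis MC²155; saFabF was expressed in E. coli BL21(DE3) pLysS.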

[7] = system: Staphylococcus aureus; test: Antibacterial activity against methicillin-resistant Staphylococcus aureus BAA 1762 infected in Swiss Webster mouse assessed as survival time at 100 mg/kg, sc administered 1 and 25 hrs post infection measured twice a day for 5 days; type: functional
In short: (§2)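 Mice made neutropenic with cyclophosphamide 4 days and 1 day before infection. MRSA BAA 1762 was given IP as 0.5 mL of 5×10⁷ cells/mL in BHI. Analogues in water/ethanol, or vancomycin in water, were dosed SC at 100 mg/kg/inj at 1 and 25 h post infection. Survival was checked every 12 h for 5 days, n=6–7 per group. Average survival time was compared with vehicle by one-tailed t test.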

[8] = system: Klebsiella pneumoniae; test: Antibacterial activity against Klebsiella pneumoniae KPC2ST258 infected in Swiss Webster mouse assessed as survival time at 100 mg/kg, sc administered 1, 12 and 24 hrs post infection measured every 12 hrs for 7 days; type: functional
In short: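 K. pneumoniae KPC2ST258 was given IP as 5×10⁶ cfu in BHI broth. Drugs in saline/PEG400/ethanol (40/20/40) were injected SC at 100 mg/kg/inj at 1, 12 and 24 h post infection. Mice were checked every 12 h for 7 days, n=8–10 per group. Average survival time was compared with vehicle by one-tailed t test.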

[9] = system: Staphylococcus aureus; test: Antibacterial activity against methicillin-resistant Staphylococcus aureus BAA 1762 infected in sc dosed Swiss Webster mouse assessed as increase in survival rate administered 1 and 25 hrs post infection measured twice a day for 5 days; type: functional; conditions: BAA 1762, sc; in short: as §2
[10] = system: Mycobacterium tuberculosis; test: Antibacterial activity against Mycobacterium tuberculosis H37Rv after 6 days by Alamar blue dye-based colorimetric assay; type: functional; conditions: 144 h
In short: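 M. tuberculosis H37Rv grown to early-mid log phase in Middlebrook 7H9 with 10% OADC and 0.05% Tween 80, added to 1:2 serial compound dilutions, and grown for 6 days at 37°C. Alamar blue then added for a further 24 h. MIC taken as the concentration preventing visible growth and Alamar blue reduction in all replicates.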

[11] = system: Burkholderia pseudomallei; test: Antibacterial activity against Burkholderia pseudomallei after 18 to 24 hrs by Alamar blue dye-based colorimetric assay; type: functional
[12] = Binding affinity to Mycobacterium tuberculosis wild type FabB expressed in Mycobacterium smegmatis MC2 155 by intrinsic tryptophan fluorescence quenching-based fluorimetric method; in short: as §1
[13] = system: Mycobacterium tuberculosis; test: Binding affinity to Mycobacterium tuberculosis wild type FabB expressed in Mycobacterium smegmatis MC2 155 by WaterLOGSY-based competition assay
[14] = system: Staphylococcus aureus; test: Antibacterial activity against methicillin-resistant Staphylococcus aureus BAA 1762 infected in Swiss Webster mouse assessed as increase in survival rate at 100 mg/kg, sc administered 1 and 25 hrs post infection measured twice a day for 5 days relative to vehicle-treated control; type: functional, organism-based; in short: as §2

Row | Structure (SMILES) | Kd [1] | MIC90 [2] | MIC90 [3] | MIC90 [4] | MIC90 [5] | Kd [6] | MSD [7] | MSD [8] | ED50 [9] | MIC90 [10] | Activity [11] | Ki [12] | Activity [13] | Activity [14]
1 | C=C/C(C)=C/[C@@]1(C)SC(=O)C(C(=O)C(F)(F)F)=C1O | 58.4 µM | 98.1 µg/mL (≈ 336 µM) | 64 µg/mL (≈ 219 µM) | > 250 µg/mL | > 64 µg/mL | 56.2 µM | 3 days | 5.1 days | 125 mg/kg | 100 µg/mL (≈ 342 µM) | inactive | – | – | –
2 | C=C/C(C)=C/[C@@]1(C)SC(=O)C(C(=O)c2ccccc2C(=O)O)=C1O | – | 15.9 µg/mL (≈ 46.2 µM) | 32 µg/mL (≈ 92.9 µM) | > 250 µg/mL | 32 µg/mL (≈ 92.9 µM) | – | – | – | – | 50 µg/mL (≈ 145 µM) | inactive | – | – | –
3 | C=C/C(C)=C/[C@@]1(C)SC(=O)C(CCCCn2cc(CNC(=O)c3ccc(NS(=O)(=O)c4ccc(F)cc4)cc3)nn2)=C1O | – | 250 µg/mL (≈ 400 µM) | > 100 µg/mL | > 250 µg/mL | > 64 µg/mL | – | – | – | – | 100 µg/mL (≈ 160 µM) | – | – | – | –
4 | C=C/C(C)=C/[C@@]1(C)SC(=O)C(C(=O)CCCCCN=[N+]=[N-])=C1O | – | – | 16 µg/mL (≈ 47.7 µM) | – | 16 µg/mL (≈ 47.7 µM) | – | – | – | – | – | – | – | – | –
5 | C=C/C(C)=C/[C@@]1(C)SC(=O)C(C(=O)CCC)=C1O | – | 1.8 µg/mL (≈ 6.76 µM) | 32 µg/mL (≈ 120 µM) | > 250 µg/mL | 16 µg/mL (≈ 60.1 µM) | – | – | – | – | 100 µg/mL (≈ 375 µM) | inactive | – | – | –
6 | C=C/C(C)=C/[C@@]1(C)SC(=O)C(CCCCc2ccc(-c3ccccc3)cc2)=C1O | 131 µM | 1.9 µg/mL (≈ 4.7 µM) | 25 µg/mL (≈ 61.8 µM) | > 250 µg/mL | 16 µg/mL (≈ 39.5 µM) | – | – | – | – | 12.5 µg/mL (≈ 30.9 µM) | – | – | – | –
7 | C=C/C(C)=C/[C@@]1(C)SC(=O)C(CCC)=C1O | – | 25.8 µg/mL (≈ 108 µM) | > 200 µg/mL | > 250 µg/mL | > 200 µg/mL | – | – | – | – | 25 µg/mL (≈ 105 µM) | inactive | – | – | –
8 | C=C/C(C)=C/[C@@]1(C)SC(=O)C=C1OCC(=O)NCCNC(=O)OC(C)(C)C | – | 54 µg/mL (≈ 136 µM) | > 64 µg/mL | – | > 64 µg/mL | – | – | – | – | > 100 µg/mL | – | > 200 µM | inactive | –
9 | C=C/C(C)=C/[C@@]1(C)SC(=O)C(CCCCn2cc(CNC(=O)[C@H](O)C(C)(C)CO)nn2)=C1O | – | 250 µg/mL (≈ 522 µM) | > 100 µg/mL | > 250 µg/mL | > 64 µg/mL | – | – | – | – | > 100 µg/mL | – | – | – | –
10 | C=C/C(C)=C/[C@@]1(C)SC(=O)C(CCCCc2ccc(Br)cc2)=C1O | 92 µM | 2.2 µg/mL (≈ 5.4 µM) | 50 µg/mL (≈ 123 µM) | > 250 µg/mL | 32 µg/mL (≈ 78.6 µM) | – | – | – | – | 12.5 µg/mL (≈ 30.7 µM) | – | – | – | –
11 | C=C/C(C)=C/[C@@]1(C)SC(=O)C=C1OCC(=O)NCCn1cc(CNC(=O)[C@H](O)C(C)(C)CO)nn1 | – | 159 µg/mL (≈ 313 µM) | > 64 µg/mL | – | > 64 µg/mL | – | – | – | – | 100 µg/mL (≈ 197 µM) | – | – | inactive | –
12 | C=C/C(C)=C/[C@@]1(C)SC(=O)C(C(C)=O)=C1O | 14.2 µM | 8.8 µg/mL (≈ 36.9 µM) | 32 µg/mL (≈ 134 µM) | > 250 µg/mL | 64 µg/mL (≈ 269 µM) | 11.9 µM | – | 4.6 days | – | 12.5 µg/mL (≈ 52.5 µM) | inactive | – | – | Active
13 | C=C/C(C)=C/[C@@]1(C)SC(=O)C(CCc2ccc(C)cc2)=C1O | – | 3.4 µg/mL (≈ 10.8 µM) | > 100 µg/mL | > 250 µg/mL | > 64 µg/mL | – | – | – | – | – | – | – | – | –
14 | C=C/C(C)=C/[C@@]1(C)SC(=O)C(C(=O)CCCCCc2ccc(-c3ccccc3)cc2)=C1O | 35.2 µM | 0.21 µg/mL (≈ 0.47 µM) | 1 µg/mL (≈ 2.24 µM) | > 250 µg/mL | 0.5 µg/mL (≈ 1.12 µM) | 33 µM | – | – | – | 50 µg/mL (≈ 112 µM) | inactive | – | – | Active
